Source: article PMC9998565 (Clinical Pharmacokinetics, 2023)

Key:
[1] = tested on: healthy white male volunteers; experiment: Hemodynamic profile; assay type: in vivo, human
Summary of the method: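 Healthy men took test compound 10 mg or placebo once daily for 16 days, with a second test compound (25, 50, 100 mg) ~2 h later on days 13–15. After 15 min supine, seated then standing (2 min) SBP, DBP and HR were taken from 1.25 to ~5 h post-dose on days 0 and 12–15. Baseline was the mean of four seated pre-co-dose values. ANCOVA was run per dose; standing data were descriptive.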

[2] = Sildenafil pharmacokinetics in plasma; assay type: in vivo, human
Summary of the method: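 For the co-administered compound, plasma (EDTA K3) was drawn 3, 4, 6, 8, 12 and 24 h after test compound/placebo on days 13–15, with dosing at 2 h. Processing used a deuterated internal standard and methyl tert-butyl ether liquid-liquid extraction, then a validated LC assay. Samples were stored at −20 °C and analysed within 38 days. Log AUC(0–22) and Cmax went through ANOVA per dose; the test/placebo ratio was given with 90% CIs.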

[3] = cited from earlier work
[4] = tested on: healthy subjects; settings: cited from earlier work
[5] = tested on: healthy white male volunteers; experiment: Safety and tolerability; assay type: in vivo, human
Summary of the method: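 Safety covered AEs, coded by MedDRA 19.0; an AE counted as treatment-emergent if it began or worsened from first dose to 30 days post-treatment, and investigators judged relatedness. Fasting haematology, chemistry, coagulation and urinalysis were collected at screening, pre-dose days 0 and 12–15, day 16 and follow-up. Vital signs and ECGs were taken after 15 min supine rest, pre-dose and 5.5 h post-dose (day 12 pre-dose only). All dosed subjects were included.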

[6] = Vericiguat pharmacokinetics in plasma; assay type: in vivo, human
Summary of the method: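 Test compound was 10 mg once daily after breakfast. Lithium-heparin plasma was sampled pre-dose and at 0.5–15 h on days 12–15, plus 24 h on day 16. A labelled internal standard was added, then automated acetonitrile/ammonium acetate/formic acid precipitation and validated LC. QC accuracy was 93.88–101.33% and CV 1.24–2.58%; storage was −20 °C, analysis within 36 days. Log AUC(0–24) and Cmax were analysed by ANOVA (administration, subject).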

[7] = tested on: patients with HF with reduced ejection fraction; settings: vericiguat 10 mg once daily; cited from earlier work
[8] = tested on: patients with pulmonary arterial hypertension; settings: 12 weeks, riociguat 1.0–2.5 mg with sildenafil 20 mg three times daily; cited from earlier work
[9] = during treatment with sildenafil, days 13–15
[10] = whole study, both groups also received sildenafil on days 13–15
[11] = ANCOVA, day 14, both groups + sildenafil 50 mg

## CCCc1nn(C)c2c(=O)[nH]c(-c3cc(S(=O)(=O)N4CCN(C)CC4)ccc3OCC)nc12 [Sildenafil]
[1]; 25, 50, 100 mg, placebo group
  Dose dependency of BP-reducing effect: no clear dose dependency
[1]; after single doses of sildenafil on days 13–15, placebo group
  Mean decreases from baseline in BP: ≤ 5.3 mmHg
[1]; days 13–15, placebo group
  Mean maximum decreases in BP: ≤ 11.0 mmHg
[2]; across sildenafil 25–100 mg
  Increase in sildenafil AUC(0–22), vericiguat group compared with placebo group: 13–22%
  Increase in sildenafil Cmax, vericiguat group compared with placebo group: 14–20%
[2]; sildenafil 25 mg
  Increase in sildenafil AUC(0–22) with co-administration of vericiguat: 22.4%
  Increase in sildenafil Cmax with co-administration of vericiguat: 14.2%
[2]; sildenafil 50 mg
  Increase in sildenafil AUC(0–22) with co-administration of vericiguat: 17.1%
  Increase in sildenafil Cmax with co-administration of vericiguat: 20.4%
[2]; sildenafil 100 mg
  Increase in sildenafil AUC(0–22) with co-administration of vericiguat: 13.0%
  Increase in sildenafil Cmax with co-administration of vericiguat: 17.1%
[2]; sildenafil 100 mg, day 15, co-administered with vericiguat
  Time required to achieve the geometric mean Cmax of sildenafil: 2 h
[2]; sildenafil 100 mg, day 15, with placebo
  Time required to achieve the geometric mean Cmax of sildenafil: 1 h
[2]; sildenafil 25–100 mg
  Increase in sildenafil exposure when co-administered with vericiguat: ≤ 22%
[3]
  Terminal half-life: about 4 h
  Time to achieve Cmax: 1 to 2 h
[4]; healthy volunteers
  Mean maximum decrease in DBP: 5.3 mmHg
  Mean maximum decrease in SBP: 8.3 mmHg

## COC(=O)Nc1c(N)nc(-c2nn(Cc3ccccc3F)c3ncc(F)cc23)nc1N [Vericiguat]
[5]; by treatment group, whole study
  TEAEs of mild intensity: 81.3%
[5]; days 0–12, vericiguat group
  Subjects with dyspepsia (TEAE): 25.0%
  Subjects with gastrointestinal disorders (TEAE): 31.3%
[5]; [9]
  Subjects with head discomfort (TEAE): up to 13.3%
  Subjects with headache (TEAE): up to 21.4%
[5]; in vivo
  Effects on ECG parameters, including the QT interval: no relevant effects
[5]; [10]
  Subjects reporting at least one TEAE: All subjects
  Subjects with at least one sildenafil-related TEAE: 87.5%
  Subjects with at least one vericiguat-related TEAE: 62.5%
[1]; ANCOVA, day 13, both groups + sildenafil 25 mg
  Change in seated HR, LS mean difference ‘vericiguat-placebo’: 0.96 bpm
[1]; [11]
  Change in seated HR, LS mean difference ‘vericiguat-placebo’: 0.81 bpm
  Change in seated SBP, LS mean difference ‘vericiguat-placebo’: 1.36 mmHg
[1]; ANCOVA, day 15, both groups + sildenafil 100 mg
  Change in seated HR, LS mean difference ‘vericiguat-placebo’: 1.38 bpm
[1]; day 0
  Maximum SBP when seated or standing: 143 mmHg
  Minimum SBP when standing: 97 mmHg
  Standing HR: 54–108 bpm
[1]; day 12
  Maximum SBP when seated or standing: 141 mmHg
  Minimum SBP when standing: 93 mmHg
  Standing HR: 53–102 bpm
[1]; day 13, with sildenafil 25 mg
  Range of standing HR values: 54–114 bpm
[1]; day 14, with sildenafil 50 mg
  Range of standing HR values: 54–119 bpm
[1]; day 15, with sildenafil 100 mg
  Range of standing HR values: 53–127 bpm
[1]; days 13–15, with sildenafil
  Minimum standing SBP: 81–91 mmHg
[6]; sildenafil 25–100 mg
  Effect of co-administration of sildenafil on vericiguat pharmacokinetics: did not affect
[6]; vericiguat 10 mg once daily, days 12–15
  Time at which vericiguat Cmax values were reached post-administration: about 3 h
[7]
  Composite endpoint of death from cardiovascular causes or hospitalization for HF, hazard ratio: 0.90
[3]
  Half-life: 20 to 30 h
[3]; intake with food as recommended
  Onset (time after intake): ~ 4 h
[3]; steady state, after intake
  Time to achieve maximum plasma concentration (Cmax): approximately 4 h
[4]; healthy subjects, vericiguat 5–15 mg over several days
  Increases in HR: 4–10 bpm

## COC(=O)N(C)c1c(N)nc(-c2nn(Cc3ccccc3F)c3ncccc23)nc1N [riociguat]
[3]
  Cmax at (time after intake): 1 to 1.5 h
  Half-life: 7 to 12 h
[8]
  Standing SBP after dosing lower than with placebo: approximately 10 mmHg
